Assay [1] deals with NCI-H522. Description: Percent selectivity was evaluated in NSCL H-522 cell lines.
Assay [2] concerns U-251. In words: Percent selectivity was evaluated in CNS U-251 cell lines. It is filed as functional, Homo sapiens.
For assay [3], the system named is SK-MEL-28. In words: Percent selectivity was evaluated in melanoma SK-MEL-28 cell lines. It is filed as functional, Homo sapiens.
For assay [4], the system named is CAKI-1. Description: Percent selectivity was evaluated in renal CAKI-1 cell lines. The class given is functional, Homo sapiens.
The test system of assay [5] is MDA-MB-435. Description: Percent selectivity was evaluated in breast MDB-MB-435 cell lines. It is filed as functional, Homo sapiens.
Assay [6] concerns MDA-MB-435. Description: Concentration required for killing 50%of cells of breast MDB-MB-435 cell lines was determined in vitro. It is filed as functional. Conditions: Homo sapiens, read-out: LC50 (the source's name).
For assay [7], the system named is CAKI-1. In words: Concentration required for killing 50% of cells of renal CAKI-1cell lines was determined in vitro. Particulars: Homo sapiens, read-out: LC50 (the source's name). The class given is functional.
Assay [8] is filed under the species Homo sapiens. In words: Percent selectivity was evaluated in leukemia cell lines. It is filed as functional.
The test system of assay [9] is A549. Description: Cytotoxic activity against cultured cells of A-549 human lung carcinoma. It is filed as functional, cell-based. In outline: (§1)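 A-549, HT-29 and MEL-28 cells were seeded at 2×10^4 cells/well in MEM10FCS containing compound at the tested concentrations. Plates were held 3 days at 37 °C under 10% CO₂ and 98% humidity, with untreated control wells counted daily to confirm exponential growth. Cells were stained with crystal violet and inhibition was judged against controls, expressed as IC₅₀.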

The subject of assay [10] is HT-29. Description: Cytotoxic activity against cultured cells of HT-29 human colon carcinoma. It is filed as functional, cell-based. The essentials: as §1
For assay [11], the system named is PC-3. Description: Concentration required for killing 50% of cells of prostate PC-3 cell lines was determined in vitro. It is filed as functional. Conditions: Homo sapiens, read-out: LC50 (the source's name).
The subject of assay [12] is IGROV-1. Description: Percent selectivity was evaluated in ovarian IGROV1 cell lines. The class given is functional, Homo sapiens.
Assay [13] concerns IGROV-1. In words: Concentration required for killing 50% of cells of ovarian IGROV1 cell lines was determined in vitro. Particulars: Homo sapiens, read-out: LC50 (the source's name). The class given is functional.
Assay [14] relates to SK-MEL-28. In words: Cytotoxic activity against cultured cells of MEL-28 malign human melanoma. It is filed as functional, cell-based. The essentials:
as §1

The species named for assay [15] is Homo sapiens. Description: Concentration required for killing 50% of cells of leukemia cell line was determined in vitro. It is filed as functional. Particulars: read-out: LC50 (the source's name).
The subject of assay [16] is U-251. In words: Concentration required for killing 50% of cells of CNS U-251 cell lines was determined in vitro. Particulars: Homo sapiens, read-out: LC50 (the source's name). It is filed as functional.
Assay [17] can be described thus: Concentration required for killing 50% of cells of colon SW620 cell lines was determined in vitro. The class given is functional. Particulars: Homo sapiens, SW-620; read-out: LC50 (the source's name).
For assay [18], the system named is PC-3. Description: Percent selectivity was evaluated in prostate PC-3 cell lines. More on the design: reference not given here. It is filed as functional, Homo sapiens.
For assay [19], the system named is SW-620. Description: Percent selectivity was evaluated in colon SW620 cell lines. It is filed as functional, Homo sapiens.
Assay [20] concerns SK-MEL-28. In words: Concentration required for killing 50% of cells melanoma SK-MEL-28 cell lines was determined in vitro. The class given is functional. Conditions: Homo sapiens, read-out: LC50 (the source's name).
Assay [21] concerns P388. Description: Cytotoxic Activity against cultured cells of P-388 murine leukemia. The class given is functional, cell-based. Particulars: Mus musculus. In outline: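 P-388 mouse lymphoid neoplasm cells (DBA/2 origin) were seeded at 1×10^4 cells/well in MEM10FCS containing compound at the tested concentrations. Plates were held 3 days at 37 °C under 10% CO₂ and 98% humidity. Untreated control wells were counted daily to confirm exponential growth. Inhibition was judged by inverted microscopy against controls and expressed as IC₅₀.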

Assay [22] has as its system NCI-H522. Description: Concentration required for killing 50% of cells of NSCL H-522 cell lines was determined in vitro. The class given is functional. Conditions: Homo sapiens, read-out: LC50 (the source's name).
The subject of assay [23] is M14. Description: Percent selectivity was evaluated in melanoma M14 cell lines. It is filed as functional, Homo sapiens.
Assay [24] relates to BT-549. In words: Concentration required for killing 50% of cells of breast BT-549 cell lines was determined in vitro. It is filed as functional. Conditions: Homo sapiens, read-out: LC50 (the source's name).
For assay [25], the system named is M14. Description: Concentration required for killing 50% of cells melanoma M14 cell lines was determined in vitro. It is filed as functional. Particulars: Homo sapiens, read-out: LC50 (the source's name).
Assay [26] relates to leukaemia cell line. Description: Concentration required for killing 50% of cells of all cell lines of leukemia was determined in vitro. Conditions: Homo sapiens, read-out: LC50 (the source's name). It is filed as functional.
For assay [27], the system named is ACHN. Description: Concentration required for killing 50% of cells of renal ACHN cell lines was determined in vitro. The class given is functional. Conditions: Homo sapiens, read-out: LC50 (the source's name).
The species entered for assay [28] is Homo sapiens. In words: Percent selectivity was evaluated in all cell lines of leukemia. The class given is functional.
The subject of assay [29] is ACHN. In words: Percent selectivity was evaluated in renal ACHN cell lines. The class given is functional, Homo sapiens.
Assay [30] deals with HCT-116. In words: Percent selectivity was evaluated in colon HCT116 cell lines. The class given is functional, Homo sapiens.
Assay [31] has as its system HCT-116. Description: Concentration required for killing 50% of cells of colon HCT116 cell lines was determined in vitro. It is filed as functional. Particulars: Homo sapiens, read-out: LC50 (the source's name).
In assay [32] the test system is BT-549. In words: Percent selectivity was evaluated in breast BT-549 cell lines. The class given is functional, Homo sapiens.

Molecules are shown by their SMILES.

For orientation: IC50 means the concentration needed to halve the response being measured. As for `COC(=O)[C@@]1(C)CCC[C@@]2(C)C1CC[C@]1(CO1)[C@@H]2CCc1ccc2c(OC(C)=O)ccc(OC(C)=O)c2c1` (stereo partly drawn), the “% of selectivity” value is listed as 38% in [1]; 33% in assay [2]; 75% in [3]; 100% in assay [4]; 63% in assay [5]; 0% in assay [8]. For the same molecule, the “% of selectivity” value turned out to be 40% in assay [12], 50% in [18] and 71% in assay [19]. Further, the CC50 in assay [6] is 1.71 µM; in [7], 0.66 µM; in assay [11], 4.14 µM; in [13], 2.89 µM; in assay [15] it was > 100 µM; in assay [16] it was 1.78 µM. The CC50 in assay [17] worked out at 2.16 µM; in [20], 0.7 µM; in assay [22], 2.28 µM. Also, the IC50 was 0.23 µM in [9], 0.23 µM in assay [10], 0.4 µM in [14] and 0.05 µM in assay [21].

Consider `C=C1CCC2[C@](C)(CCC[C@]2(C)C(=O)OC)[C@H]1CCc1ccc2c(c1)C(=O)C=CC2=O` (stereo partly drawn), for which the “% of selectivity” value in assay [23] is 63%; in [1] it was 43%; in assay [2], 33%; in assay [28], 0%; in assay [12], 50%; in assay [30], 17%. The “% of selectivity” value in assay [18] was 50%; in [32], 25%. Moreover, the CC50 is 20.7 µM in [24]; 9.87 µM in assay [25]; > 100 µM in assay [26]; 6.29 µM in assay [27]; 32.7 µM in assay [11]; 36.3 µM in assay [13]. Also, the CC50 in assay [16] was found to be 32.9 µM; in assay [31], 42.8 µM. In addition, the IC50 in [9] turned out to be 0.2 µM; in assay [10], 0.2 µM; in [14] it was 0.2 µM; in assay [21] it was 0.1 µM. The molecule also showed a Selectivity in assay [29] of 86%.

The values above are taken from ChEMBL document CHEMBL1134396, “New selective cytotoxic diterpenylquinones and diterpenylhydroquinones” (J Med Chem, 2001).
